From PubChem
RGS4 act – RGS4 potentiators or activators, primary screen, cell-based, HEK293 M3R inducible RGS4, calcium flux | carbachol calcium flux Fluo4; hits give low values | B-score at 10 µM | hit rate 0.92% among 310,000 | AID 463111, 2010;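 active means B-score of the integrated calcium signal more than 4 SD below the library mean, with starting fluorescence not abnormally high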;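 further: negative B-score means reduced calcium response which marks RGS4 activation or potentiation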
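Reagent: ECmax carbachol challenge; Test system: M3R-expressing HEK293 line, RGS4 induced by doxycycline; Schedule: overnight RGS4 induction, 30 min dye load 37 °C, 20 min compound RT; Detection: calcium dye Fluo4 fluorescence; Read-out: Agonist-evoked peak-minus-minimum fluorescence over baseline, integrated ratio, B score.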
MrgX1 agonist – agonists of human MrgX1 receptor, primary screen, HEK293 cells, Fluo-4 calcium flux; hit rate 0.44% among 310,000; B-score at 10 µM; Fluo-4 calcium fluorescence, agonist mode; hits give high values; Mas-related G-protein coupled receptor member X1 (Homo sapiens), Q96LB2;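 active means calcium response B-score plate-corrected fluorescence ratio at least 3 library SD, with starting fluorescence B-score inside 5 SD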
Target sequence (Q96LB2 whole entry, looked up): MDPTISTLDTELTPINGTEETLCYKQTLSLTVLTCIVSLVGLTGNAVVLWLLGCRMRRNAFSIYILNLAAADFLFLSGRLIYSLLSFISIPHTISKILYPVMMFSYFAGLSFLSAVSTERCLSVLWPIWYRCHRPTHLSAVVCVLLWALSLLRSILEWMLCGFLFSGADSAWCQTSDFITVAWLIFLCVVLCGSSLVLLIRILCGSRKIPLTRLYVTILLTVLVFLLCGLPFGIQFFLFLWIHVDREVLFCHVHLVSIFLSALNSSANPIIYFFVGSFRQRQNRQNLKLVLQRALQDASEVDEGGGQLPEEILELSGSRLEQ
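Material: MrgX1-expressing HEK293 cells / Dosing: compound as first of three additions / Incubation: overnight seeding, then 1 h dark dye loading / Signal: Fluo-4 NW calcium fluorescence / Evaluation: B-scored fluorescence response ratio / Benchmarks: positive and negative control wells on each plate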
RGS4 block – RGS4 inhibitors, primary screen, cell-based, HEK293 M3R inducible RGS4, calcium flux | B-score at 10 µM | hit rate 0.45% among 310,000 | Fluo-4 calcium flux; hits give high values; triggered by carbachol at its EC20;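 active means B-score, a plate-corrected calcium signal, over three deviations above library mean, with baseline fluorescence within five deviations of library mean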;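 further: RGS4 expression induced by doxycycline in cells with stable M3 receptor; B-score is computed from the integrated fluorescence ratio over baseline after carbachol; higher B-score means a larger calcium signal and so more RGS4 inhibition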
Target sequence (P49798 whole entry, looked up): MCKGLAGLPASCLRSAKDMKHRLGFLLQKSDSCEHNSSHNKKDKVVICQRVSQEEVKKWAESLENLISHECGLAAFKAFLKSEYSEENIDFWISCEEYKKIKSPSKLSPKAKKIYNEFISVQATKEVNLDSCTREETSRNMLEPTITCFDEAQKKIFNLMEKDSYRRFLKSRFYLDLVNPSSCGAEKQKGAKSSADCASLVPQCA
MrgX1 allo act – positive allosteric modulators of MrgX1, primary screen, HEK293 cells, Fluo-4 calcium flux | Mas-related G-protein coupled receptor member X1 (Homo sapiens), Q96LB2 | FDSS; hits give high values | B-score at 10 µM | hit rate 0.63% among 310,000 | AID 588675, 2011;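 active means plate-corrected calcium response at least 3 library SD above typical, normal starting fluorescence, not activating the receptor alone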;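 further: compound read alongside a low EC10 to EC30 dose of BAM8-22 agonist; peak minus trough fluorescence over baseline measured at the second addition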
MrgX1 antagonist – antagonists of human MrgX1 receptor, primary screen, HEK293 cells, Fluo-4 calcium flux. Mas-related G-protein coupled receptor member X1 (Homo sapiens), Q96LB2. BAM8-22 antagonism; hits give low values. B-score at 10 µM. hit rate 1.3% among 310,000. AID 588676, 2011;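 active means calcium-response B-score plate-corrected more than 3 library SD below zero, starting fluorescence within 5 deviations, no agonist response on first addition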;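 further: peak minus trough fluorescence over baseline after final BAM8-22 challenge near maximal dose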
Active calls of the source: *; i = inactive; / = no result given. Only some compounds are listed: those with a hit (about 3.5% of all), similar ones and a draw of the others.

SMILES | RGS4 act | MrgX1 agonist | RGS4 block | MrgX1 allo act | MrgX1 antagonist
COc1cccc(C(O)c2cnc(C(C)C)n2C)c1 (stereo not given) | i | i | i | i | i
O=C(O)c1cccc(Nc2nc(-c3cccnc3)nc3ccccc23)c1 | i | i | i | i | i
CC(=O)Nc1ccc(S(=O)(=O)NC2(C(F)(F)F)C(=O)Nc3c2c(=O)[nH]c(=O)n3Cc2cccnc2)cc1 (stereo not given) | i | i | i | i | i
CCCC(=O)NC(=S)Nc1ccccc1N1CCOCC1 | i | i | i | i | -7.7*
CCCC(=O)N1CCN(c2nc3c(OC)ccc(Cl)c3s2)CC1 | i | i | i | i | i
O=C(CNC(=O)c1ccccc1)OC1CCCCC1 | i | i | i | i | i
COc1ccc(-c2cc(C(=O)Nc3ccccc3O)c3ccccc3n2)cc1OC | -7.3* | i | i | i | i
Cc1cccc2c1NC(=O)C2(O)N1CCCC(C)C1 (stereo not given) | i | i | i | i | i
O=C(Nc1ncc(S(=O)(=O)c2ccc([N+](=O)[O-])cc2)s1)c1cccc2ccccc12 | -7.7* | i | i | i | i
c1ccc(CCCN2CCOCC2)cc1 | i | i | i | i | i
O=C(Nc1ccc(Cl)c(C(F)(F)F)c1)[C@@H]1CC=C[C@@H]2CCN(Cc3ccccc3)C(=O)[C@@H]21 | i | i | i | 7.2* | i
CCCCN(CC)S(=O)(=O)c1ccc(C(=O)N(CCCN(C)C)c2nc3cc(C)cc(C)c3s2)cc1 | -8.1* | i | i | i | i
OCCN1CCN(CC/C=C2/c3ccccc3CSc3ccccc32)CC1 | i | i | i | i | i
COCCn1nnnc1C(c1ccccc1OC)N1CCN(c2ccccc2F)CC1 (stereo not given) | i | i | i | i | i
CS(=O)(=O)N1N=C(c2ccc3nccnc3c2)CC1c1ccccc1 (stereo not given) | i | i | i | 6.5* | i
Cn1c(=O)c2c(nc(SCC(=O)c3ccccc3F)n2C)n(C)c1=O | i | i | i | i | -7*
CN(C(=S)Nc1ccc(SC(F)F)cc1)C(c1ccccc1)c1ccccc1 | -7.4* | i | i | i | i
CC(C)C(C)NC(=O)COC(=O)/C=C/c1ccc(S(=O)(=O)N2CCc3ccccc32)cc1 (stereo not given) | i | i | i | i | i
COc1cc(/C=C2/CC/C(=C/c3ccc(O)c(OC)c3)C2=O)ccc1O | i | 58* | i | i | i
CCN(CC)CCOc1ncnc2c1oc1ccccc12 | i | i | i | i | i
Cc1ccc(OCC(=O)NC(=S)Nc2ccc(S(=O)(=O)Nc3cc(C)on3)cc2)c(Br)c1 | i | i | i | i | i
Clc1ccccc1C1=CC(c2ccco2)n2ncnc2N1 (stereo not given) | i | 29* | i | i | i
O=C(Nc1cccc(Cl)c1)Nc1ccc2nccnc2c1 | i | i | i | i | -4.7*
COc1ccccc1N1CCN(C2CCC(C)CC2)CC1 (stereo not given) | i | i | i | i | i
O=C(CNC1CCCCCC1)Nc1ccc(N2CCCC2)cc1 | i | i | i | i | i
SMILES | RGS4 act | MrgX1 agonist | RGS4 block | MrgX1 allo act | MrgX1 antagonist
COc1ccc(/C(O)=C/C(=O)C(=O)NNC(=O)C(O)(c2ccccc2)c2ccccc2)cc1 | i | i | i | i | -4.8*
Cn1c(=O)c(C(=O)NNC(=O)c2ccccc2Cl)c(O)c2ccccc21 | i | 29* | i | i | i
CC1=C(C#N)c2nc(N)c(C#N)c(C)c2/C1=C\c1ccc(C)cc1 | i | i | i | i | -5.9*
O=C(CSc1nc2ccc(Cl)cc2[nH]1)Nc1ccc2[nH]c(=O)[nH]c2c1 | i | i | i | i | i
CCCCCCCCCCCCN1[C@@H](CC(=O)OC)c2cc(C(F)(F)F)ccc2S1(=O)=O | i | i | i | i | -5.8*
COc1ccc(S(=O)(=O)c2c(N)n(Cc3ccco3)c3nc4ccccc4nc23)cc1 | i | i | i | i | -5.5*
Clc1ccc(Cn2c(CN3CCCC3)nc3ccccc32)cc1 | i | i | i | i | i
CC(C)CN(C(=O)c1ccc(S(=O)(=O)N2CCCC2)cc1)C1CCS(=O)(=O)C1 (stereo not given) | i | i | i | i | i
CC(=O)c1ccc(OCCCC(=O)NC(C)c2ccc(S(N)(=O)=O)cc2)cc1 (stereo not given) | i | i | i | 6.6* | i
O=C(Nc1ccccc1-c1ccccc1)NC1CC2CCCC(C1)N2Cc1ccc(F)cc1 (stereo not given) | -10* | i | i | i | i
COc1cc(/C=C2/C(=N)N3C(=NC2=O)SN=C3S(C)(=O)=O)ccc1OS(=O)(=O)c1ccc(C)cc1 | i | i | i | 10* | i
Cc1ccc(C(=O)c2oc3ccccc3c2NC(=O)c2cc(-c3cc(C)ccc3O)n[nH]2)cc1 | i | i | i | i | -5.2*
O=C(Nc1ccccc1C(=O)N1CCN(Cc2ccccc2)CC1)c1ccc(F)cc1 | i | i | i | i | i
C#CCOc1c(Br)cc(/C=N/O)cc1OCC | i | i | i | 7.9* | i
CCOC(=O)Oc1ccc2oc(C)c(C(=O)OCCOC)c2c1 | i | i | i | i | i
O=C(NN1C(=O)C2C(c3ccccc3)C=CC(c3ccccc3)C2C1=O)c1ccncc1 (stereo not given) | i | 28* | i | i | i
COc1cccc(CNC(=O)C2CCN(S(=O)(=O)c3cccc4nonc34)CC2)c1 | i | i | i | i | i
COc1ccc(C(C(=O)NC2CCCC2)N(C(=O)c2snc(C(N)=O)c2N)c2cccc(O)c2)cc1 (stereo not given) | i | i | i | 6.5* | i
COc1ccc2nc(NC(=O)c3ccc([N+](=O)[O-])o3)sc2c1 | i | i | i | 12* | i
CC1(c2ccc(OC(F)F)cc2)NC(=O)N(CC(=O)Nc2ccc(OC(F)F)cc2)C1=O (stereo not given) | i | i | i | i | -12*
COCCNC(=O)c1cccc(OC2CCN(Cc3ccc(F)cc3OC)CC2)c1 | i | i | i | i | i
COc1ccc(S(=O)(=O)N2CCCC(C(=O)NCC3CCCO3)C2)cc1OC (stereo not given) | i | i | i | i | i
COc1cccc(C2=CC(c3ccc(N(C)C)cc3)n3ncnc3N2)c1 (stereo not given) | i | 48* | i | i | i
CCSc1nnc2c(n1)[nH]c1c(C)cccc12 | i | i | i | i | i
Cc1ccc2[nH]c(=O)c(C(c3nnnn3Cc3ccccc3)N3CCc4ccccc43)cc2c1 (stereo not given) | i | i | i | i | i
